Experimental findings from PubChem BioAssay are described below.

Test [1] can be described thus: inhibitors of TNFa-induced NFkB p65 translocation, primary screen, imaging, HUVEC, MLSMR starter and 10KST1 sets (AID 438;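 active means inhibition above 20% together with a positive visual image hit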;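 further: compound added about 3h40 before a 20 min TNFalpha stimulation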;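 on inhibition: signal is the nuclear over cytoplasmic p65 intensity ratio per well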). Particulars: HUVEC TNFa-induced p65 nuclear translocation; cell count: measured here: nuclei count (cytotoxicity indicator), at 2.08 µM; inhibition: at 2 µM, stronger effect = higher value, 0% TNFa-plus-vehicle, 100% no-TNFa wells.
Test [2] in a line: inhibitors of mutant huntingtin aggregation, primary screen, imaging, exon1htt(103Q)mCFP cells, high-content imaging (AID 483;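 active means visual image review flags a hit and inhibition of aggregation exceeds 20%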;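 further: compound exposure lasted 3 days before fixation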;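 on nuclei count: percent of the per-plate median nuclei count of sample wells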). Particulars: exon1htt(103Q)mCFP cell line, aggregate imaging, at 2 µM; inhibition of aggregation: stronger effect = higher value; nuclei count: measured here: cell count, toxicity.
Test [3] is described as follows: inhibitors of E-selectin induction by TNFa, primary screen, imaging, HUVEC, immunofluorescence, MLSMR starter and 10KST1 sets (AID 487;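 active means visually confirmed hit in the image check and inhibition above 20%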;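 on inhibition: signal is fraction of cell area covered by stained E-selectin grains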;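 on nuclei count: 100% = median nuclei count of all wells on the same plate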). Particulars: HUVEC TNFalpha-induced E-selectin immunofluorescence imaging, at 2 µM; inhibition: stronger effect = higher value; nuclei count: measured here: cell number, toxicity.
Test [4] has as its target Voltage-gated potassium channel subunit beta-2 (Rattus norvegicus) (UniProt P62483). As to the kind of experiment: KvBeta enzyme negative modulators, primary screen, biochemical, NADPH fluorescence (AID 622).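 Further: slope of raw intensity against log time taken from 70 to 1610 s.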 Particulars: recombinant KvBeta, 4-cyanobenzaldehyde reduction, at 10 µM, stronger effect = higher value.
Test [5] shares this target. As to the kind of experiment: KvBeta positive modulators, primary screen, biochemical, NADPH fluorescence (AID 623;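 active means NADPH fluorescence slope more negative than the mean of all samples by about 3 SD, 99.7% confidence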;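 further: fluorescence intensity change per second fitted from 20 to 320 s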). Particulars: Recombinant KvBeta, NADPH fluorescence decrease slope, 10 min; at 10 µM; stronger effect = lower value.
Test [6] has as its target Muscarinic acetylcholine receptor M4 (Homo sapiens) (UniProt P08173). The test can be described thus: compounds altering M4/GIRK thallium flux, either direction, primary screen, M4 allosteric agonist project, cell-based, HEK293 M4/GIRK, BTC-AM (AID 625;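 active means fluorescence slope after compound addition differing from the mean of all tested samples at 99.7% confidence, mostly higher but some lower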;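 further: thallium influx through GIRK channels coupled to M4 in HEK293 cells with BTC-AM dye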). Particulars: at 10 µM, actives lie on both sides. In a few lines: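 Material: M4/GIRK1/GIRK2 stable HEK293 cell line. Medium: pH 7.3 thallium assay buffer. Dosing: single compound concentration, 10 µM final. Schedule: 1 h dye loading, 2 min kinetic read. Measured by: kinetic fluorescence with BTC-AM dye. Read-out: post-addition slope, 15–24 s, of baseline-normalized fluorescence. Benchmarks: carbachol and DMSO controls.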

A short description of test [7]: inhibitors of Sendai virus-induced IRF3 signaling, primary screen, TLR/RLR signaling modifier project, cell-based, Sendai virus stimulus, luciferase, 10K MLSCN set (AID 602276;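 active means inhibition at or above 50% at 10 µM; inactive means inhibition below 50%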;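 further: firefly luciferase from ISG56 promoter only with Renilla not read in this screen; 0% = Sendai virus plus DMSO and 100% = medium plus DMSO without virus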). As to conditions: HEK293 RL24 IRF3 luciferase reporter, at 10 µM, stronger effect = higher value. For orientation: In a reporter assay the amount or activity of a reporter protein is the signal.
Test [8] is described as follows: inhibitors of poly I:C-induced TLR3 signaling, primary screen, cell-based, poly I:C stimulus, luciferase, 10K MLSCN set (AID 602277;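 active means inhibition of the reporter signal at or above 50%; inactive means inhibition below 50%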). As to conditions: HEK293-TLR3 RL24 IRF3 luciferase reporter, at 10 µM, stronger effect = higher value.

The structures appear in SMILES notation. Activity calls are given as the source filed them.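 How the source made its calls, unless noted: active means fluorescence slope higher than the sample average by over 3 SD (cut at about -0.22 in these data, passing the limit was not always enough); inactive means the rest.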

Sequence of Muscarinic acetylcholine receptor M4 (Homo sapiens) (P08173 whole entry, looked up): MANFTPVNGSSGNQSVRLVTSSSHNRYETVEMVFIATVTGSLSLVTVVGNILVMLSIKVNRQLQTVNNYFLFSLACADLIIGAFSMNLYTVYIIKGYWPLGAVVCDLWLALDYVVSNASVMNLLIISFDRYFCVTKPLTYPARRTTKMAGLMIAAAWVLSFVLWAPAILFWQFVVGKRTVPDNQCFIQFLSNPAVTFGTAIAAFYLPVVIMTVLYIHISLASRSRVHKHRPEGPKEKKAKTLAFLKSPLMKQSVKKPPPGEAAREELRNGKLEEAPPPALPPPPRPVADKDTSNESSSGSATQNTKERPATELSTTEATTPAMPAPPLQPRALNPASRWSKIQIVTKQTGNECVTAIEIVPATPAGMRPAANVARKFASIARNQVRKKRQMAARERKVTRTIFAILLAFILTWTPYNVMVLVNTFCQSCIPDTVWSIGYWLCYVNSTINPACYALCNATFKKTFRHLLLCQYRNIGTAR
Sequence of Voltage-gated potassium channel subunit beta-2 (Rattus norvegicus) (P62483 whole entry, looked up): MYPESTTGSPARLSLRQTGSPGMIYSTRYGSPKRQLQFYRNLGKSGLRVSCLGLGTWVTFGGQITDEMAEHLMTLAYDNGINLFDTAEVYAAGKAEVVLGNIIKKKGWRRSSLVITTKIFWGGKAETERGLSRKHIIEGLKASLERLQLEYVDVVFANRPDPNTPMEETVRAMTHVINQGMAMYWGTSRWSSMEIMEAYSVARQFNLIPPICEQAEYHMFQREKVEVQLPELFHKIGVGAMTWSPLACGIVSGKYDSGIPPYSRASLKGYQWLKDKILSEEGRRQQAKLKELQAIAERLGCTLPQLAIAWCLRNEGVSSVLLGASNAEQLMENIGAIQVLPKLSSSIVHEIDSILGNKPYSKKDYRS

As a reminder, the inhibition is the drop in the measured response relative to a control, in per cent. Take `CS(=O)(=O)N1CCN(CC2CC3C=CC2C3)CC1` (centres undefined): the cell count in test [1] was 367. Moreover, the inhibition in test [1] is -3% (inactive); in test [3], -18.9% (inactive); in test [7], 14.1% (inactive); in test [8] it was 25.1% (inactive). The inhibition of aggregation in test [2] is -5.6% (inactive). For the same compound, the values for the nuclei count in test [2] and in test [3] were 94.8% and 123%, respectively. In addition, the fluorescence slope is -0.199 (inactive) in test [4] and 0.00684 (inactive) in test [6]. The NADPH fluorescence slope in test [5] was -2e-05 (inactive).

Regarding `CCOC(=O)c1cc2sccc2n1CC(=O)Nc1ccc(OC)cc1OC`, the cell count in test [1] is 550. Also, the inhibition is -28.2% (inactive) in test [1], -22.6% (inactive) in test [3], 19% (inactive) in test [7] and 32.5% (inactive) in test [8]. In addition, the inhibition of aggregation in test [2] was 2.8% (inactive). The nuclei count in test [2] is 96.6%; in test [3], 107%. Further, the fluorescence slope is -0.542 (inactive) in test [4] and 0.00418 (inactive) in test [6]. The NADPH fluorescence slope in test [5] is 5.3e-06 (inactive).

As to `CCOCC(=O)Nc1nc2ccc(OC)cc2s1`, in test [1], the cell count was 411. Further, the inhibition in test [1] was 2.9% (inactive); in test [3] it was -85.2% (inactive); in test [7], -34.1% (inactive); in test [8] it was -111% (inactive). In test [2], the inhibition of aggregation was -11.8% (inactive). The nuclei count came out at 102% in test [2] and 127% in test [3]. For the same compound, the fluorescence slope is -0.522 (inactive) in test [4] and 0.00427 (inactive) in test [6]. In test [5], the NADPH fluorescence slope was -0.000124 (inactive).

On to `CC1(C)Cc2noc(N)c2C(C)(C)N1OC(=O)c1ccco1`, for which the cell count in test [1] came out at 295. In addition, the inhibition was -6.6% (inactive) in test [1], -89.1% (inactive) in test [3], 16.2% (inactive) in test [7] and 23.5% (inactive) in test [8]. Moreover, the inhibition of aggregation in test [2] was 21.5% (inactive). The nuclei count in test [2] stood at 87.2%; in test [3] it was 88.4%. The fluorescence slope in test [4] is -0.474 (inactive); in test [6], 0.00628 (inactive). The NADPH fluorescence slope in test [5] is 2.9e-05 (inactive).

Consider `O=C(CC1CCCCC1)NCc1ccccn1`, for which the cell count in test [1] was determined as 595. In addition, the inhibition in test [1] is 4.1% (inactive); in test [3] it was -42.2% (inactive); in test [7], 11.5% (inactive); in test [8], 12.6% (inactive). Also, in test [2], the inhibition of aggregation is 11.3% (inactive). Besides, the nuclei count in test [2] was 94.6%; in test [3], 116%. Besides, the fluorescence slope is -0.462 (inactive) in test [4] and 0.00493 (inactive) in test [6]. The NADPH fluorescence slope in test [5] was -5.1e-05 (inactive).

As for `CCOC(=O)C1=C(CN2CCOCC2)NC(=O)NC1c1cc(C)ccc1C` (centres undefined), in test [1], the cell count amounted to 492. In addition, the inhibition in test [1] is -3% (inactive); in test [3] it was -30.8% (inactive); in test [7] it was 15.4% (inactive); in test [8], 7.78% (inactive). For the same compound, the inhibition of aggregation in test [2] was -1.1% (inactive). In addition, the nuclei count in test [2] was 117%; in test [3], 108%. Further, the values for the fluorescence slope in test [4] and in test [6] were -0.205 (inactive) and 0.00619 (inactive), respectively. For the same compound, the NADPH fluorescence slope in test [5] was -1.6e-05 (inactive).

For `Cn1c(=O)c2c(nc(NCCc3ccccc3)n2CC(=O)NCCc2ccccc2)n(C)c1=O`, the cell count in test [1] turned out to be 339. Further, the inhibition was 2.5% (inactive) in test [1], -86.4% (inactive) in test [3], 30.2% (inactive) in test [7] and 31.9% (inactive) in test [8]. In addition, the inhibition of aggregation in test [2] is 6.2% (inactive). In addition, the figures for the nuclei count in test [2] and in test [3] were 94.2% and 105%, respectively. The fluorescence slope was -0.575 (inactive) in test [4] and 0.00514 (inactive) in test [6]. Further, the NADPH fluorescence slope in test [5] is 2.8e-06 (inactive).

Consider `Cc1cc(NC(=O)COC(=O)c2cccc(S(=O)(=O)N3CCOCC3)c2)no1`, for which the cell count in test [1] came to 457. In addition, the inhibition is -26.1% (inactive) in test [1], 67.8% (active) in test [3], 12.1% (inactive) in test [7] and 24.4% (inactive) in test [8]. Besides, the inhibition of aggregation in test [2] is 10.5% (inactive). For the same compound, the nuclei count in test [2] came out at 106%; in test [3], 64.5%. For the same compound, the fluorescence slope in test [4] was -0.471 (inactive); in test [6], 0.00706 (inactive). Moreover, the NADPH fluorescence slope in test [5] was 1.8e-05 (inactive).

For the compound `Cc1ccc(F)cc1NC(=O)Cc1nn(C)c(=O)c2ccccc12`, the cell count in test [1] stood at 247. In addition, the inhibition in test [1] is 0.9% (inactive); in test [3], 17.2% (inactive); in test [7], 7.41% (inactive); in test [8], -19% (inactive). Moreover, the inhibition of aggregation in test [2] is 4.8% (inactive). For the same compound, the nuclei count was determined as 93.3% in test [2] and 102% in test [3]. Besides, the fluorescence slope was -0.555 (inactive) in test [4] and 0.00476 (inactive) in test [6]. The NADPH fluorescence slope in test [5] is -2.8e-05 (inactive).

With `O=C(CN(c1ccccc1)S(=O)(=O)c1ccccc1)N1CCN(Cc2ccc3c(c2)OCO3)CC1`, the cell count in test [1] is 372. The inhibition is 4% (inactive) in test [1], -23.4% (inactive) in test [3], 13.6% (inactive) in test [7] and 21.8% (inactive) in test [8]. For the same compound, in test [2], the inhibition of aggregation was -11.3% (inactive). Moreover, the nuclei count turned out to be 122% in test [2] and 116% in test [3]. The fluorescence slope in test [4] was -0.528 (inactive); in test [6] it was 0.00412 (inactive). Moreover, the NADPH fluorescence slope in test [5] is -3.2e-05 (inactive).

For `CCC(C)NC(=O)C1(C)CCC(=O)N1Cc1ccccc1OC` (centres undefined), the cell count in test [1] was 406. For the same compound, the inhibition was -14.1% (inactive) in test [1], -15.7% (inactive) in test [3], 12.9% (inactive) in test [7] and 22.5% (inactive) in test [8]. Also, the inhibition of aggregation in test [2] is -3.9% (inactive). Also, the nuclei count came to 105% in test [2] and 93.9% in test [3]. Besides, the fluorescence slope in test [4] was -0.512 (inactive); in test [6] it was 0.00751 (inactive). In addition, the NADPH fluorescence slope in test [5] was 0.000141 (inactive).

Turning to `Cc1ccc2nsnc2c1S(=O)(=O)N1CCN(Cc2ccc3c(c2)OCO3)CC1`, the cell count in test [1] came out at 486. Moreover, the inhibition is -13.1% (inactive) in test [1], -9.8% (inactive) in test [3], 12.5% (inactive) in test [7] and 27.7% (inactive) in test [8]. Moreover, in test [2], the inhibition of aggregation was -11.5% (inactive). For the same compound, the nuclei count was 108% in test [2] and 83.9% in test [3]. The fluorescence slope in test [4] was -0.468 (inactive); in test [6], 0.00415 (inactive). Also, in test [5], the NADPH fluorescence slope was -4.9e-05 (inactive).

For `Cc1ccc(-c2c3c(=O)n(C)c(=O)n(C)c3cn2CCCN2CCOCC2)cc1`, the cell count in test [1] was 761. The inhibition in test [1] is 4.5% (inactive); in test [3] it was -32% (inactive); in test [7] it was 10.9% (inactive); in test [8], 18.9% (inactive). In test [2], the inhibition of aggregation was 1.2% (inactive). For the same compound, the figures for the nuclei count in test [2] and in test [3] were 92.9% and 116%, respectively. Also, the fluorescence slope in test [4] is -0.414 (inactive); in test [6], 0.00744 (inactive). Further, the NADPH fluorescence slope in test [5] was 2.2e-05 (inactive).

For `CC1CN(CC(O)COc2ccc(C(C)C)cc2)CC(C)O1` (centres undefined), the cell count in test [1] worked out at 812. In addition, the inhibition in test [1] was -4.8% (inactive); in test [3], -54.5% (inactive); in test [7], -56.4% (inactive); in test [8] it was 98.7% (active). Also, in test [2], the inhibition of aggregation was 7.5% (inactive). The nuclei count in test [2] was 120%; in test [3] it was 140%. The fluorescence slope in test [4] was -0.534 (inactive); in test [6], 0.0054 (inactive). The NADPH fluorescence slope in test [5] is -0.000138 (inactive).
